Data: paper PMC4969713 (Journal of Alzheimer's Disease, 2016)
Like-named read-outs stand apart in the source and are kept apart here.

Tests used:
[1] = biological target: 5-HT1B receptor; conditions: Table 2; cited from earlier work
[2] = biological target: T1, 5-HT2A receptor (Homo sapiens, UniProt P28223); conditions: Table 2; cited from earlier work
[3] = biological target: T2, 5-HT7 receptor (Homo sapiens, UniProt P34969); conditions: cited from earlier work
[4] = biological target: 5-HT1A receptor (Homo sapiens, UniProt P08908); conditions: Table 2; cited from earlier work
Sequence of 5-HT1A receptor (P08908 whole entry): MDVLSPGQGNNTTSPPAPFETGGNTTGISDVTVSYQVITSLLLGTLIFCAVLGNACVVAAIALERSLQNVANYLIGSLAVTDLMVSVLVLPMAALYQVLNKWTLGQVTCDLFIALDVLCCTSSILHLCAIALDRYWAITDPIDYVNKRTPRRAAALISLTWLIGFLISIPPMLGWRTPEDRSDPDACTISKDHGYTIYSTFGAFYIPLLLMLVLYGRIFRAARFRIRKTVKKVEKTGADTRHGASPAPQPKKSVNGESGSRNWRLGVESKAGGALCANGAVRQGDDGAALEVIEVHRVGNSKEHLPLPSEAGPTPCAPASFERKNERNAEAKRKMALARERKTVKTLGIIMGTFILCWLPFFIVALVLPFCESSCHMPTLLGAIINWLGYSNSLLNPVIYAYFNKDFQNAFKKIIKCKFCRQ

[5] = biological target: T3, 5-HT2C receptor (Homo sapiens, UniProt P28335); conditions: Table 2; cited from earlier work
T3 sequence (P28335 33-458): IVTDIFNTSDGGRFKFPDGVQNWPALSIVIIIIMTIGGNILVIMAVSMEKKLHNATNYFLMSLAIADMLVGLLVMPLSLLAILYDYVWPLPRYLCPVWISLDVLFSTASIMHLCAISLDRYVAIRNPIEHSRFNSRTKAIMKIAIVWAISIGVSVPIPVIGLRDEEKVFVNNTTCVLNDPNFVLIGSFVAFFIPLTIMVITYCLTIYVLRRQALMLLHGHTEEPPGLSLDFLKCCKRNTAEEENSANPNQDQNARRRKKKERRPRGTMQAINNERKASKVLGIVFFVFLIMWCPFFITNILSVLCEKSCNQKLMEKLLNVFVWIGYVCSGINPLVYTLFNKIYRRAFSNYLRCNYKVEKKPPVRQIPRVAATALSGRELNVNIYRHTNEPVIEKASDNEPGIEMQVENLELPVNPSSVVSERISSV

[6] = biological target: 5-HT2B receptor (Homo sapiens, UniProt P41595); conditions: Table 2; cited from earlier work
[7] = biological target: T1, 5-HT2A receptor; assay: Radioligand binding competition, 5-HT2A
[8] = biological target: T2, 5-HT7 receptor; assay: Radioligand binding competition, 5-HT7
[9] = biological target: 5-HT6 receptor (Homo sapiens, UniProt P50406); assay: Radioligand binding competition, 5-HT6
[10] = biological target: histamine H2 receptor (Homo sapiens, UniProt P25021); assay: Radioligand binding competition, histamine H2
Sequence of histamine H2 receptor (P25021 whole entry): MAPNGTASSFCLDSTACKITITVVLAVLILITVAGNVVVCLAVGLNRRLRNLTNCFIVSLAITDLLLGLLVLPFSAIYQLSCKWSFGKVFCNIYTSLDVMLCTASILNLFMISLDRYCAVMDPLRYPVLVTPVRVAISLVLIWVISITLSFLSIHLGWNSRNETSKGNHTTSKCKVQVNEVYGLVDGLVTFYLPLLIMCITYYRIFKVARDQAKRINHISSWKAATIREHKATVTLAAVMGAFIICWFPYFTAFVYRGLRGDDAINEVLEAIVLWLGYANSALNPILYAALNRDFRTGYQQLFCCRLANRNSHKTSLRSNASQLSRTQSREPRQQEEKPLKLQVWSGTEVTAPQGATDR

[11] = biological target: Adrenergic α2A (Homo sapiens, UniProt P08913); assay: Radioligand competition, adrenergic α2A; format: binding
Sequence of Adrenergic α2A (P08913 whole entry): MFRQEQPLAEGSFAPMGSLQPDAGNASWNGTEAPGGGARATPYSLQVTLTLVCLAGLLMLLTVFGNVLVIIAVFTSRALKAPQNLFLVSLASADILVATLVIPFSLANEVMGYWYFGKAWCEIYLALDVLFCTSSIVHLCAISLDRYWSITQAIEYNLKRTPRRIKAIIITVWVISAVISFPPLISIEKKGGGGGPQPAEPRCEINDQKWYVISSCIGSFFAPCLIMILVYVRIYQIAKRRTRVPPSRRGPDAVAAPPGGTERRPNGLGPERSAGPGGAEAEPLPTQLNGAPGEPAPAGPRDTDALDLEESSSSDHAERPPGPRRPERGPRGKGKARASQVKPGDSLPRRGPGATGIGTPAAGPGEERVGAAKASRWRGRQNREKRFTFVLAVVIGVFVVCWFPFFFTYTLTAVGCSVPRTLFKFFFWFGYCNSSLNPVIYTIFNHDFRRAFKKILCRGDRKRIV

[12] = biological target: 5-HT3 receptor (Homo sapiens, UniProt P46098); assay: Target panel binding, 5-HT3
Sequence of 5-HT3 receptor (P46098 24-478): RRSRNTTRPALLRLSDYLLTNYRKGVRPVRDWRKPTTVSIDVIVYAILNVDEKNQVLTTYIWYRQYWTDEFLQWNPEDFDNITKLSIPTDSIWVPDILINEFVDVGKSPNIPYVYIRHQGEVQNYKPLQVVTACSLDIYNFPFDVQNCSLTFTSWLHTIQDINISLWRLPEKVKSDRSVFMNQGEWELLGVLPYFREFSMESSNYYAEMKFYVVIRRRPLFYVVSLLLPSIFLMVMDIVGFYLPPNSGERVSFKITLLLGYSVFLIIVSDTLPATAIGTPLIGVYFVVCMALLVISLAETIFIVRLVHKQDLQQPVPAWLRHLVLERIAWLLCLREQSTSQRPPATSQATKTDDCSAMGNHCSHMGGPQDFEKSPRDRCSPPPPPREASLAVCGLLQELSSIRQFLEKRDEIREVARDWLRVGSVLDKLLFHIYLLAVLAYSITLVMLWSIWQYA

[13] = biological target: T3, 5-HT2C receptor; assay: Radioligand binding competition, 5-HT2C
[14] = Pharmacokinetics in dogs; format: in vivo, dogs (Beagle); conditions: for AUC0 - >∞ / Cmax / T1/2 / Tmax: label = substance analyzed
[15] = biological target: Adrenergic α1A (Homo sapiens, UniProt P35348); assay: Radioligand competition, adrenergic α1A; format: binding
[16] = biological target: histamine H1 receptor (Homo sapiens, UniProt P35367); assay: Radioligand binding competition, histamine H1
Sequence of histamine H1 receptor (P35367 whole entry, species assumed): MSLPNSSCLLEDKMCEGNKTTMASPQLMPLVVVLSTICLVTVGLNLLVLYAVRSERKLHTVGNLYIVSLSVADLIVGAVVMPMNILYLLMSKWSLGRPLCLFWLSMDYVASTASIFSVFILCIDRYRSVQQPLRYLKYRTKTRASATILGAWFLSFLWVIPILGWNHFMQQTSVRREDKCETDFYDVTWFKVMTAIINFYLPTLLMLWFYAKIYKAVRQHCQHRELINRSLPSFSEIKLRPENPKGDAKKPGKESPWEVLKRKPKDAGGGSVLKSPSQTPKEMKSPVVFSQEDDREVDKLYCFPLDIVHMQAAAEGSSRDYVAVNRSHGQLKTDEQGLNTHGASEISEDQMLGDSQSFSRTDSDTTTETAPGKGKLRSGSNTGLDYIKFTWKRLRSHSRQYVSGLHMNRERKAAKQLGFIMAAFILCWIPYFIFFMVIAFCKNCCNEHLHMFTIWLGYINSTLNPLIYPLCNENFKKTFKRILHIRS

[17] = test system: male BALB/c mice; assay: Elevated Plus-Maze; format: in vivo; conditions: IP, Buspirone 5 mg/kg
Summary of the method: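 Elevated plus-maze in mice. Read-outs were open/closed arm time ratio, open/closed visit ratio, defecations and total visits. Each treated group was compared with the placebo group by Student t-test.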

[18] = biological target: hERG potassium channel (Homo sapiens, UniProt Q12809); assay: hERG single cell patch clamp in HEK cells; conditions: potassium currents, patch clamp
Sequence of hERG potassium channel (Q12809 whole entry): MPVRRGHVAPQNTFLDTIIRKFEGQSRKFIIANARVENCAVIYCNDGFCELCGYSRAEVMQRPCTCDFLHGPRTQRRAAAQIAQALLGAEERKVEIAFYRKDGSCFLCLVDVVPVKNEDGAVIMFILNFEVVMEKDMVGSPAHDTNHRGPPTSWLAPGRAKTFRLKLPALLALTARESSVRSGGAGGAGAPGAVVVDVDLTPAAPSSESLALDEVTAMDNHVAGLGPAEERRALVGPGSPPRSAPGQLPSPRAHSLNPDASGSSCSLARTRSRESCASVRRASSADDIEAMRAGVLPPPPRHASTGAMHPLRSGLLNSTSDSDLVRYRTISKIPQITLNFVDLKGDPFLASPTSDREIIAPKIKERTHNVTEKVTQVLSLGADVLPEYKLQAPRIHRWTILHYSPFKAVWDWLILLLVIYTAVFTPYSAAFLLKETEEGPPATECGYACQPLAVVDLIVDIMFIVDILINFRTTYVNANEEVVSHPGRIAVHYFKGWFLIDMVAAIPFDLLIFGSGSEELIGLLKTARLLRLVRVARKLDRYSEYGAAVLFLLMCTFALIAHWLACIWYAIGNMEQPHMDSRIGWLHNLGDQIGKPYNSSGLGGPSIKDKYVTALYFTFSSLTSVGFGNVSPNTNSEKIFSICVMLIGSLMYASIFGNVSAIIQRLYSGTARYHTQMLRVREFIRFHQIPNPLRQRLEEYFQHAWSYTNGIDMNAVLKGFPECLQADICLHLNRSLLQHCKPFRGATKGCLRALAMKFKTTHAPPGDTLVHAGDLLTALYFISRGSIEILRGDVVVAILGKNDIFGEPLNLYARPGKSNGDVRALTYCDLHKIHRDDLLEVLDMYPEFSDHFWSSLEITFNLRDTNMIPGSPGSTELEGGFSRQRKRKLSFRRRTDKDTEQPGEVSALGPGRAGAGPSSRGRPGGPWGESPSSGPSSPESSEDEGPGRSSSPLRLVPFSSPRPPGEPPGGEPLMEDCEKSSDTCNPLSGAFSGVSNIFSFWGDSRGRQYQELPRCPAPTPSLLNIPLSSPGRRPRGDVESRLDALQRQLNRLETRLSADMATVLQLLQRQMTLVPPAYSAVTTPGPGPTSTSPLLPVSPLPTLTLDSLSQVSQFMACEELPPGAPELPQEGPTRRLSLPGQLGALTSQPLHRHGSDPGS

[19] = biological target: 5-HT4 receptor (Homo sapiens, UniProt Q13639); assay: Target panel binding, 5-HT4
Sequence of 5-HT4 receptor (Q13639 whole entry): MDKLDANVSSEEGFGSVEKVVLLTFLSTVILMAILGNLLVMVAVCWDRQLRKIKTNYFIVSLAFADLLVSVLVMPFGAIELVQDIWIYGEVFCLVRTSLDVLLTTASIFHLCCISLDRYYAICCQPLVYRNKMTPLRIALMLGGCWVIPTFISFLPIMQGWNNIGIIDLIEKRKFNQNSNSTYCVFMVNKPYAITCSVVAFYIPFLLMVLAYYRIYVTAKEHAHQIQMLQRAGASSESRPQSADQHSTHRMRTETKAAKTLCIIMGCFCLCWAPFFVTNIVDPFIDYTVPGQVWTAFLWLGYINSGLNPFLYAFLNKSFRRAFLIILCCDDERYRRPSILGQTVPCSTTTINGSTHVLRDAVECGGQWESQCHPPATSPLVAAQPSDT

[20] = Phase I pharmacokinetics, single PO dose; format: in vivo, human; conditions: for AUC0 - >∞ / Cmax / T1/2: label = substance analyzed, Means ± SD

T2 sequence (P34969 whole entry): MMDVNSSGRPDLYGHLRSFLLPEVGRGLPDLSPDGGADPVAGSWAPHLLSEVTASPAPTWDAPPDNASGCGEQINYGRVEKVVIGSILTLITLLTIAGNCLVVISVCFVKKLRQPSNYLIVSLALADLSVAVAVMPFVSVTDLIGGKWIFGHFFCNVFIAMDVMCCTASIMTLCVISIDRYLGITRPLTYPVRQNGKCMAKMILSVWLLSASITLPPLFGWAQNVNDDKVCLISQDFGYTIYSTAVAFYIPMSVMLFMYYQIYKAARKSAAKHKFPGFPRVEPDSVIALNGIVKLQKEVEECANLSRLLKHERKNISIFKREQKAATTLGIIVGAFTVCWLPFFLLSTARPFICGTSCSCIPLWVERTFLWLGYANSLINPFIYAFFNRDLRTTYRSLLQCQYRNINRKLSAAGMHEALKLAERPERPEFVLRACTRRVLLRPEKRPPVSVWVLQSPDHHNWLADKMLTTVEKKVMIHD
T1 sequence (P28223 whole entry): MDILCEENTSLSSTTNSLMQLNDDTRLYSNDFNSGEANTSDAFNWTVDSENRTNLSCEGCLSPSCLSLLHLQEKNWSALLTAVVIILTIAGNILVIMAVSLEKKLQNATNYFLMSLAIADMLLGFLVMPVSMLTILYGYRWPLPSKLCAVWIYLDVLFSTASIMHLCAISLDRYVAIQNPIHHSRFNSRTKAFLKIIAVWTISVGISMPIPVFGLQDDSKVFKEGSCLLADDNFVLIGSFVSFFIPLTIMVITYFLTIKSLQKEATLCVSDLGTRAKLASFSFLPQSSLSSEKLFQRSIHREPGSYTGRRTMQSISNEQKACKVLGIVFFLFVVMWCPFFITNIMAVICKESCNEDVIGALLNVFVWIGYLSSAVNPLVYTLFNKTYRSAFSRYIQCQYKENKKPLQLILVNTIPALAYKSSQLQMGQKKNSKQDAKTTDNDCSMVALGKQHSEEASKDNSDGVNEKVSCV

## Fc1ccc2c(CCNCc3cccc(OCC(F)(F)C(F)F)c3)c[nH]c2c1 [Lu AE58054]
[1]
  Ki: > 10000 nM
[2]
  Ki: 83 nM
[3]; Table 2
  Ki: > 10000 nM
[3]
  binding affinity: very low, if any
[4]
  Ki: 2300 nM
[5]
  Ki: 250 nM
[6]
  Ki: > 4100 nM

## Cc1ccc2c(c1)c1c(n2CC(O)c2ccccc2)CCN(C)C1 (stereo not drawn) [M1, 2-(2,8-dimethyl-1,2,3,4-tetrahydro-pyrido[[4,3-b]]indol-5-yl)-1-phenyl-ethan-ol]
[7]
  lower affinity compared to AVN-101: 2 fold
[8]
  Ki: 7.72 nM
[9]
  lower affinity compared to AVN-101: 4 fold
[10]
  lower affinity compared to AVN-101: 9 fold
[11]
  lower affinity compared to AVN-101: 3 fold
[12]
  interaction: Neither AVN-101 nor its metabolites, M1 and M2, seem to interact
[13]
  lower affinity compared to AVN-101: 7 fold
[14]; M1 PO 5 mg/kg vs IV 1 mg/kg
  Fabs: 8.4%
[14]; after AVN-101 IV 2 mg/kg
  AUC0 - >∞: 264.6 ng·min/mL
  Cmax: 5.7 ng/mL
  T1/2: 0.857 h
  Tmax: 0.083 h
[14]; after AVN-101 PO 10 mg/kg
  AUC0 - >∞: 8,995 min×ng/mL
  Cmax: 30.1 ng/mL
  T1/2: 2.582 h
  Tmax: 1 h
[14]; after M1 IV 1 mg/kg
  AUC0 - >∞: 25,894 min×ng/mL
  Cmax: 4,550 ng/mL
  T1/2: 0.958 h
  Tmax: 0.017 h
[14]; after M1 PO 5 mg/kg
  AUC0 - >∞: 10,828 min×ng/mL
  Cmax: 43 ng/mL
  T1/2: 2.308 h
  Tmax: 2 h
[15]
  affinity compared to AVN-101: practically same affinity
[16]
  Ki: ~48 nM
  lower affinity compared to AVN-101: 83 fold
[17]; M1 5 or 20 mg/kg, M2 1 and 5 mg/kg
  locomotion (total number of arm visits): some reduction in mice locomotor activity
[17]; M2 0.05, 0.5, 1.0, 5.0 mg/kg
  anxiolytic effect (open/closed arm time and visits, defecations): clear anxiolytic effects
[18]
  IC50: 1630 nM
[19]
  interaction: Neither AVN-101 nor its metabolites, M1 and M2, seem to interact
[20]; AVN-101 PO 2 mg
  AUC0 - >∞: 0.22 ± 0.116 ng·h/mL
  Cmax: 0.0561 ± 0.0182 ng/mL
  T1/2: 2.49 ± 1.2 h
[20]; AVN-101 PO 4 mg
  AUC0 - >∞: 0.555 ± 0.297 ng·h/mL
  Cmax: 0.112 ± 0.0381 ng/mL
  T1/2: 2.48 ± 1.27 h
[20]; AVN-101 PO 10 mg
  AUC0 - >∞: 1.41 ± 0.688 ng·h/mL
  Cmax: 0.292 ± 0.176 ng/mL
  T1/2: 2.8 ± 1.71 h
[20]; AVN-101 PO 20 mg
  AUC0 - >∞: 3.1 ± 0.87 ng·h/mL
  Cmax: 0.635 ± 0.311 ng/mL
  T1/2: 3.85 ± 0.56 h
[20]; after PO AVN-101
  Tmax: around 1 h
